Experimental data gathered from unrelated publications.
Protocols differ between the studies behind these lines.
Effect on: microbial growth

SMILES	organism	assay	test system	conditions	MIC
CC1=NN(CNc2ccccc2[N+](=O)[O-])C(=O)C1=NNn1c(-c2ccccc2)nc2ccccc2c1=O	Micrococcus luteus	broth dilution	–	24 h	50.4 µM
CC[C@H](Nc1ncnc2nc[nH]c12)c1nc2cccc(F)c2c(=O)n1-c1ccccc1	Staphylococcus aureus	–	NCTC8325	–	> 30 µM
O=C(O)CN1C(=O)/C(=C/c2ccc(-c3ccc(N(c4ccccc4)c4ccccc4)cc3)cc2)NC1=S	Micrococcus luteus	broth dilution	ATCC10240	–	1.95 µg/mL
O=C(N[C@H](CO)[C@H](O)c1ccc([N+](=O)[O-])cc1)C(Cl)Cl	Micrococcus flavus	broth dilution	–	–	7 µg/mL
O=C(O)CN1C(=O)/C(=C/c2c3ccccc3c(-c3ccc(N(c4ccccc4)c4ccccc4)cc3)c3ccccc23)SC1=S	Micrococcus luteus	broth dilution	ATCC10240	–	125 µg/mL
O=C(Nc1ccc(Cc2ccccc2)cc1)Nc1ccc(Cl)c(C(F)(F)F)c1	Staphylococcus aureus	–	NCTC8325	24 h	1 µM
Cc1ncc([N+](=O)[O-])n1CCO	Lactobacillus acidophilus	agar dilution	–	48 h	> 16 µg/mL
O=C(O)CN1C(=O)/C(=C/c2ccc(-c3ccc(N(c4ccccc4)c4ccccc4)cc3)c3ccccc23)SC1=S	Micrococcus luteus	broth dilution	ATCC10240	–	31.3 µg/mL
CN[C@H](CC(C)C)C(=O)N[C@H]1C(=O)N[C@@H](CC(N)=O)C(=O)N[C@H]2C(=O)N[C@H]3C(=O)N[C@H](C(=O)N[C@H](C(=O)O)c4cc(O)cc(O)c4-c4cc3ccc4O)[C@H](O)c3ccc(c(Cl)c3)Oc3cc2cc(c3O[C@@H]2O[C@H](CO)[C@@H](O)[C@H](O)[C@H]2O[C@H]2C[C@](C)(N)[C@H](O)[C@H](C)O2)Oc2ccc(cc2Cl)[C@H]1O	Staphylococcus aureus	–	NCTC8325	–	1 µM
O=C(O)CN1C(=O)/C(=C/c2ccc(-c3ccc(N(c4ccccc4)c4ccccc4)cc3)c3ccccc23)NC1=S	Micrococcus luteus	broth dilution	ATCC10240	–	> 1000 µg/mL
NC(=O)c1c(NC(=O)C2CC2)sc2c1CCCC2	Staphylococcus aureus	–	NCTC8325	–	> 30 µM
O=C1NN=C(N=Cc2ccc(O)cc2O)C1=NNn1c(-c2ccccc2)nc2ccccc2c1=O	Micrococcus luteus	broth dilution	–	24 h	53.5 µM
Cc1cnc(Nc2ccc(N3CCN(C)CC3)cc2)nc1Nc1cccc(S(=O)(=O)NC(C)(C)C)c1	Staphylococcus aureus	–	NCTC8325	–	> 30 µM
O=C1NC(=S)N/C1=C\c1ccc(-c2ccc(N(c3ccccc3)c3ccccc3)cc2)cc1	Micrococcus luteus	broth dilution	ATCC10240	–	62.5 µg/mL
O=c1[nH]c(NCc2ccc(Cl)c(Cl)c2)nc2ncn(CCCCCN3CCOCC3)c12	Lactobacillus acidophilus	agar dilution	–	48 h	2 µg/mL
CC1=NN(CNC(=O)c2ccccc2)C(=O)C1=NNn1c(-c2ccccc2)nc2ccccc2c1=O	Micrococcus luteus	broth dilution	–	24 h	51.9 µM
C/C=C(\C)c1cc(OC(=O)c2c(O)c(C)c(O)c(Cl)c2/C(C)=C/C)c(C)c(O)c1C(=O)O	Micrococcus luteus	broth dilution	ML01	–	32 µg/mL
